14 molecules from PubChem BioAssay can be followed below.

Activity calls are given as the source filed them.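 The calls were made as follows, unless noted: active = Her2 level under about 52% in both replicate screens, with viability over 70% of control (limit read from the data); inconclusive = Her2 under the limit in one screen only, or viability under 70%; inactive = Her2 level above the set limit.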

Assay [1] is described as follows: Her2 expression decrease, cell viability multiplex – SKBR3 breast tumor cells, AlphaScreen, ATP viability, primary screen (AID 461).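 As to Her2 level: lower value means less Her2 protein in the cells.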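 As to viability: percent of carrier control wells set as 100% viability.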 As to conditions: SKBR3 Her2 protein level, 18-24 h, measured here: SKBR3 viability, ATP luminescence, at 10 µM.
The target of assay [2] is Receptor tyrosine-protein kinase erbB-2 (Homo sapiens) (UniProt P04626). The description is as above. Conditions: 18-24 h, at 10 µM, stronger effect = lower value.
Assay [3] in a line: reduced viability of SK-BR-3 breast cancer cells – cell-based, 24 h, human, pilot screen (AID 572;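 active = viability at or below 10% of carrier control in both of two separate runs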;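 also: compound exposure lasted between 18 and 24 h rather than exactly 24 h; 100% = carrier-treated control wells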). Conditions: SK-BR-3 viability, CellTiter-Glo luminescence, at 10 µM, stronger effect = lower value. Background: Cellular ATP, detected with luciferase, serves as a proxy for viable cell number.
Assay [4] in a line: HUVEC growth inhibition – cell-based, human, primary screen (AID 575;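 active = viability at or below 30% in both replicate assays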;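 also: 100% = median of untreated cell wells with 0.1% DMSO on each plate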). Conditions: HUVEC proliferation, CellTiter-Glo luminescence, 72 h; at 10 µM; stronger effect = lower value. Put shortly:
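Assay system: primary human umbilical vein endothelial cells / Buffer or medium: endothelial basal medium with 2% FBS plus growth supplements / Compound dosing: one dose, 10 µM final, 0.1% DMSO / Timing: 72 h treatment at 37 °C / Signal: CTG luminescence / Benchmarks: 32 DMSO-only cell-control wells (high), 32 MePR drug-control wells (low) per plate / Plate: collagen-coated 384-well format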

Assay [5] is described as follows: H69AR cell proliferation blockers – human, duplicate replicates, primary screen (AID 580;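 active = viability at or under a set limit in both replicates, limit being median viability minus 3 SD, cut at about 48% in these data, passing the limit was not always enough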;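 also: 100% = mean luminescence of untreated wells and 0% = no signal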). Conditions: H69AR lung tumor cells viability, ATP luminescence, 72 h; at 10 µM; stronger effect = lower value.
The nature of assay [6]: MRP1 drug-resistance reversers in H69AR cells – cell-based, doxorubicin co-treatment, pilot screen (AID 601;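 active = viability loss from added drug above about 55%, and viability with drug at most 40%, in both replicates, limit read from the data, passing the limit was not always enough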). As to conditions: CellTiter-Glo, 72 h, at 10 µM; for differential viability (reversal): stronger effect = higher value.
Assay [7] is described as follows: yeast transport mutant growth inhibition pilot in 384-well plates, post-Golgi transport modulator project (AID 636; in the data active = inhibition above about 31%). Conditions: absorbance 615 nm, about 18 h, stronger effect = higher value.
Assay [8] is described as follows: growth suppression of yeast trafficking mutant, preliminary HTS, modulators of trafficking downstream of Golgi apparatus project, 1536-format plate, OD 615 nm (AID 637; in the data active = inhibition above about 30%). As to conditions: yeast transport mutant growth, absorbance 615 nm, 18 h; stronger effect = higher value.
[9] abbreviates: H69AR cells + 2 uM doxorubicin, measured here: viability with 2 uM doxorubicin, stronger effect = lower value.
Where [10] appears, read: H69AR cells, compound alone cytotoxicity.

Chain of Receptor tyrosine-protein kinase erbB-2 (Homo sapiens) (P04626 whole entry, looked up): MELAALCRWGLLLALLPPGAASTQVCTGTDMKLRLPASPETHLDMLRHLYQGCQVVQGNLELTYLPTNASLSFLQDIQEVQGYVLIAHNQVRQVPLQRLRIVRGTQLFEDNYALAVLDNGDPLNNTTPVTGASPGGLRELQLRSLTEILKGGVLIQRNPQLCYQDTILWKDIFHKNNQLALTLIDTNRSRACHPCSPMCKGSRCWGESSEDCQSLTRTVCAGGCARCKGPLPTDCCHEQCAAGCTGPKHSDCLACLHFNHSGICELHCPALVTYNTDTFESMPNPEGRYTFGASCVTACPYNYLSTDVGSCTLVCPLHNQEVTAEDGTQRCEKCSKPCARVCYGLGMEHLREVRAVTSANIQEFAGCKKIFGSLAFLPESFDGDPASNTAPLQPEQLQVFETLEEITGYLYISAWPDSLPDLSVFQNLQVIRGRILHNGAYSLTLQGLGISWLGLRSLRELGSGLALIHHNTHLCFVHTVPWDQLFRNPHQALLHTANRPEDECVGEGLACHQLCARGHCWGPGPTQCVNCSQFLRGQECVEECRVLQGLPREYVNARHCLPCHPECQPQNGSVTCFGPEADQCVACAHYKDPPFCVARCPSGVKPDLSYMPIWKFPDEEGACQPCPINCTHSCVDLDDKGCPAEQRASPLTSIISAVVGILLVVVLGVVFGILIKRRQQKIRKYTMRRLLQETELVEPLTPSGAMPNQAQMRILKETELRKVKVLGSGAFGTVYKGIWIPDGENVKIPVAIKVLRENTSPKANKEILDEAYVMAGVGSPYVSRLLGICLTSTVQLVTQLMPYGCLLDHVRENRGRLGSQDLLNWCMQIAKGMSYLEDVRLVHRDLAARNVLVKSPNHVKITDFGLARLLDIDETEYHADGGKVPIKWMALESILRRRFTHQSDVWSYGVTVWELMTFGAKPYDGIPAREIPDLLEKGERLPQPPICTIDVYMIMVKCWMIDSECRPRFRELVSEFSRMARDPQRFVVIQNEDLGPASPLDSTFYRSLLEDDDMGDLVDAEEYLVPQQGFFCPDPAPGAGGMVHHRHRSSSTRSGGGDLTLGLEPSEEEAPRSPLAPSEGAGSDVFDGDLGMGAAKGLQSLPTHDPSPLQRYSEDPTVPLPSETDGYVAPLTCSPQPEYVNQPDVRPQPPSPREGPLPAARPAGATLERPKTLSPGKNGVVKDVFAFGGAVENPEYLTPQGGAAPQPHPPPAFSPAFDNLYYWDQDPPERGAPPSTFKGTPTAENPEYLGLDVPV

In general, viability refers to a read-out of living cells in per cent, often relative to untreated cells. As usually defined, the inhibition is the relative decrease from the control value, in per cent. Consider `COc1ccc(N2C(=O)CC(N3CCN(c4ccccc4F)CC3)C2=O)cc1` (stereo not given), for which the viability in assay [1] was 88%; in assay [3], 88% (inactive); in assay [4], 91.1% (inactive); in assay [5] it was 105% (inactive); in assay [6] (setting [9]) it was 103%; in assay [6] (setting [10]), 105%. Also, the Her2 level in assay [2] was 98% (inactive). In addition, the differential viability (reversal) in assay [6] (H69AR cells + 2 uM doxorubicin) is 2.14% (inactive). The results for the inhibition in assay [7] and in assay [8] were -1.07% (inactive) and 2.26% (inactive), respectively.
As to `COC(=O)c1cc(NC(=O)C2COc3ccccc3O2)cc(C(=O)OC)c1` (stereo not given), the viability is 106% in assay [1]; 106% (inactive) in assay [3]; 91.1% (inactive) in assay [4]; 84.2% (inactive) in assay [5]; 74% in assay [6] (setting [9]); 84.2% in assay [6] (setting [10]). Also, the Her2 level in assay [2] was 86% (inactive). In assay [6] (H69AR cells + 2 uM doxorubicin), the differential viability (reversal) is 10.2% (inactive). Also, the inhibition was -5.6% (inactive) in assay [7] and 0.32% (inactive) in assay [8].
In the case of `COc1cc(Br)cc(/C=N/c2ncn[nH]2)c1O`, the viability was 134% in assay [1]; 134% (inactive) in assay [3]; 35.2% (inactive) in assay [4]; 86.6% (inactive) in assay [5]; 104% in assay [6] (setting [9]); 86.6% in assay [6] (setting [10]). Moreover, the Her2 level in assay [2] is 89% (inactive). The differential viability (reversal) in assay [6] (H69AR cells + 2 uM doxorubicin) is -17.5% (inactive). In addition, the inhibition is -4.81% (inactive) in assay [7] and -3.44% (inactive) in assay [8].
For the molecule `CCC(CC)C(=O)Nc1cccc(C(=O)NCc2ccco2)c1`, the viability was 94% in assay [1]; 94% (inactive) in assay [3]; 100% (inactive) in assay [4]; 69.1% (inactive) in assay [5]; 89.6% in assay [6] (setting [9]); 69.1% in assay [6] (setting [10]). Further, the Her2 level in assay [2] was 104% (inactive). The differential viability (reversal) in assay [6] (H69AR cells + 2 uM doxorubicin) was -20.5% (inactive). The inhibition in assay [7] was -3.24% (inactive); in assay [8] it was -1.64% (inactive).
For the molecule `Cn1c(=O)c2c(nc(SCC(=O)NCc3ccco3)n2C)n(C)c1=O`, the viability in assay [1] was 116%; in assay [3], 116% (inactive); in assay [4] it was 87.1% (inactive); in assay [5], 93.5% (inactive); in assay [6] (setting [9]), 93.6%; in assay [6] (setting [10]) it was 93.5%. The Her2 level in assay [2] was 98.5% (inactive). The differential viability (reversal) in assay [6] (H69AR cells + 2 uM doxorubicin) is -0.15% (inactive). Moreover, the inhibition in assay [7] is -0.78% (inactive); in assay [8], -4.76% (inactive).
For the molecule `CN(Cc1ccccc1)C(=O)c1ccc2c(c1)OCO2`, the viability in assay [1] is 101%; in assay [3], 101% (inactive); in assay [4], 88.2% (inactive); in assay [5], 108% (inactive); in assay [6] (setting [9]) it was 90.3%; in assay [6] (setting [10]), 108%. Further, in assay [2], the Her2 level is 97% (inactive). In assay [6] (H69AR cells + 2 uM doxorubicin), the differential viability (reversal) is 17.7% (inactive). Further, the inhibition was -2.53% (inactive) in assay [7] and 4.43% (inactive) in assay [8].
For the molecule `CCN1CCc2c(C#N)c(N3CCOCC3)nc(NCc3ccccc3)c2C1`, the viability in assay [1] was 84.5%; in assay [3], 84.5% (inactive); in assay [4], 88.4% (inactive); in assay [5], 81.3% (inactive); in assay [6] (setting [9]), 77.8%; in assay [6] (setting [10]) it was 81.3%. For the same molecule, the Her2 level in assay [2] was 88% (inactive). Besides, the differential viability (reversal) in assay [6] (H69AR cells + 2 uM doxorubicin) is 3.46% (inactive). For the same molecule, the inhibition in assay [7] is -6.03% (inactive); in assay [8], -4.76% (inactive).
Consider `COc1ccccc1CN1CC(C(=O)N2CCN(c3ccc(F)cc3)CC2)CC1=O` (stereo not given), for which the viability is 92% in assay [1]; 92% (inactive) in assay [3]; 98% (inactive) in assay [4]; 88.8% (inactive) in assay [5]; 92.3% in assay [6] (setting [9]); 88.8% in assay [6] (setting [10]). Besides, the Her2 level in assay [2] is 86% (inactive). Further, the differential viability (reversal) in assay [6] (H69AR cells + 2 uM doxorubicin) is -3.51% (inactive). In addition, the inhibition in assay [7] is -2.24% (inactive); in assay [8], 11.5% (inactive).
For `S=C(c1ccc(-c2cc(Cl)ccc2Cl)o1)N1CCOCC1`, the viability in assay [1] was 80.5%; in assay [3], 80.5% (inactive); in assay [4], 86.4% (inactive); in assay [5], 98.5% (inactive); in assay [6] (setting [9]), 107%; in assay [6] (setting [10]) it was 98.5%. Besides, in assay [2], the Her2 level is 85% (inactive). Moreover, the differential viability (reversal) in assay [6] (H69AR cells + 2 uM doxorubicin) is -8.1% (inactive). Further, the inhibition in assay [7] was -0.4% (inactive); in assay [8], 5.16% (inactive).
Regarding `COC(=O)c1ccc(NC(=O)C2CC(=O)N(c3cc(C)ccc3C)C2)cc1` (stereo not given), the viability was 97% in assay [1]; 97% (inactive) in assay [3]; 96.3% (inactive) in assay [4]; 89.8% (inactive) in assay [5]; 86.2% in assay [6] (setting [9]); 89.8% in assay [6] (setting [10]). For the same molecule, the Her2 level in assay [2] was 99.5% (inactive). Besides, in assay [6] (H69AR cells + 2 uM doxorubicin), the differential viability (reversal) is 3.6% (inactive). Besides, the results for the inhibition in assay [7] and in assay [8] were -1.76% (inactive) and 13.7% (inactive), respectively.
Regarding `O=C1NC2=C(C(=O)CCC2)C(c2ccc3ncccc3c2)N1` (stereo not given), the viability in assay [1] is 106%; in assay [3], 106% (inactive); in assay [4] it was 115% (inactive); in assay [5], 98.4% (inactive); in assay [6] (setting [9]) it was 85.8%; in assay [6] (setting [10]) it was 98.4%. Moreover, in assay [2], the Her2 level is 91% (inactive). In addition, the differential viability (reversal) in assay [6] (H69AR cells + 2 uM doxorubicin) was 12.6% (inactive). Besides, the inhibition in assay [7] is -1.64% (inactive); in assay [8] it was 1.9% (inactive).
Consider `Cc1cc(-c2ccc(F)cc2)nc2cc(C(N)=O)nn12`, for which the viability in assay [1] was 94.5%; in assay [3], 94.5% (inactive); in assay [4] it was 84.6% (inactive); in assay [5] it was 87.6% (inactive); in assay [6] (setting [9]), 89.6%; in assay [6] (setting [10]), 87.6%. For the same molecule, the Her2 level in assay [2] is 104% (inactive). Moreover, the differential viability (reversal) in assay [6] (H69AR cells + 2 uM doxorubicin) is -1.99% (inactive). The inhibition in assay [7] was -2.47% (inactive); in assay [8], 17.3% (inactive).
As to `Cc1cccc(Nc2nc3c(c(=O)n(C)c(=O)n3C)n2Cc2ccccc2)c1`, the viability in assay [1] is 122%; in assay [3], 122% (inactive); in assay [4], 93.2% (inactive); in assay [5], 96.6% (inactive); in assay [6] (setting [9]) it was 97.5%; in assay [6] (setting [10]), 96.6%. Also, the Her2 level in assay [2] is 87% (inactive). Further, the differential viability (reversal) in assay [6] (H69AR cells + 2 uM doxorubicin) was -0.855% (inactive). Besides, the inhibition in assay [7] was -4.32% (inactive); in assay [8] it was 2.86% (inactive).
In the case of `O=C(O)CCN1C(=O)c2ccccc2C1=O`, the viability in assay [1] was 99%; in assay [3], 99% (inactive); in assay [4] it was 112% (inactive); in assay [5] it was 97.5% (inactive); in assay [6] (setting [9]), 99.4%; in assay [6] (setting [10]), 97.5%. Besides, in assay [2], the Her2 level is 91% (inactive). Moreover, the differential viability (reversal) in assay [6] (H69AR cells + 2 uM doxorubicin) was -1.81% (inactive). Moreover, the inhibition in assay [7] was -2.24% (inactive); in assay [8], 2.79% (inactive).
